Reference: ChEMBL document CHEMBL4376836, “Identification of a Multitargeted Tyrosine Kinase Inhibitor for the Treatment of Gastrointestinal Stromal Tumors and Acute Myeloid Leukemia” (J Med Chem, 2019)

Key:
[1] = target: Platelet-derived growth factor receptor beta (Homo sapiens) (UniProt P09619); experiment: Inhibition of human PDGFR beta at 100 nM using poly (Glu,Tyr) 4:1 as substrate in presence of 33P-gamma ATP by hotspot kinase assay relative to control
[2] = test system: Platelet-derived growth factor receptor alpha (Homo sapiens), P16234 [V561D]; experiment: Inhibition of human PDGFR alpha V561D mutant at 100 nM using poly (Glu,Tyr) 4:1 as substrate in presence of 33P-gamma ATP by hotspot kinase assay relative to control
[3] = Half life in ICR mouse at 10 mg/kg, po via gavage by LC-MS/MS analysis; type: ADME, organism-based; conditions: in vivo
How it was run: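 Male ICR mice (25-35 g) and male Sprague-Dawley rats (300-400 g), jugular-cannulated rats, fasted overnight; single 2.0 mg/kg IV or 10 mg/kg oral gavage dose in PEG400/DMA (80/20, v/v). Blood sampled 0–24 h (rats via cannula, 3 rats per route; 3 mice per time point by cardiac puncture); plasma analysed by LC-MS/MS, non-compartmental analysis.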

Platelet-derived growth factor receptor beta (Homo sapiens), sequence (P09619 whole entry): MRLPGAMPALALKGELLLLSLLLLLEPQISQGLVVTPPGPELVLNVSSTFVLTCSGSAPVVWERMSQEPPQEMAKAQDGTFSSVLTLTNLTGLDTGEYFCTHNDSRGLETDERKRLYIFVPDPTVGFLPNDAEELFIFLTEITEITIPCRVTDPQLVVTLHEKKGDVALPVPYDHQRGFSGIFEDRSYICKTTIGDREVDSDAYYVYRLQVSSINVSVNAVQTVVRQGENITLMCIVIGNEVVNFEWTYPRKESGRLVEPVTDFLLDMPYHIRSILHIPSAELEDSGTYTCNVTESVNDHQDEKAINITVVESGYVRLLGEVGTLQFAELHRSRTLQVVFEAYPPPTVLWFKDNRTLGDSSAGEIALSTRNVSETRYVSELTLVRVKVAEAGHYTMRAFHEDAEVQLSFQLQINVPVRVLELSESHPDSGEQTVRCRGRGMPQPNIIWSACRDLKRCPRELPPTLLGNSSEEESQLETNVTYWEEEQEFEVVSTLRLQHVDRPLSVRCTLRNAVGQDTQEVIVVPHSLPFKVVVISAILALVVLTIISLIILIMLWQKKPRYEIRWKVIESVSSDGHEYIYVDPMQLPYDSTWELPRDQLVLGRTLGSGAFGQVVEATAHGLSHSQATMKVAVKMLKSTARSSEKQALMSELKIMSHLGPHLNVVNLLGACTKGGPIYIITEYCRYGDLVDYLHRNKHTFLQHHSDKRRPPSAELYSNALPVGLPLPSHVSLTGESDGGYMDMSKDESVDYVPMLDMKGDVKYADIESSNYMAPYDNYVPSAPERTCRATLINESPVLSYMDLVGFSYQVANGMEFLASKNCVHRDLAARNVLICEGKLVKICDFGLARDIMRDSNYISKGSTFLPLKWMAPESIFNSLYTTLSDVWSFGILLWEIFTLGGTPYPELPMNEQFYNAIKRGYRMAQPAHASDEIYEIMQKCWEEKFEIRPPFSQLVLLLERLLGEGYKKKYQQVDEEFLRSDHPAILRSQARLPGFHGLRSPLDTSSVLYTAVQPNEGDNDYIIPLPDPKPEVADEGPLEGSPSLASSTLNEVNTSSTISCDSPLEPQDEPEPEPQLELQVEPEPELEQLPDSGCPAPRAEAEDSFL
Platelet-derived growth factor receptor alpha (Homo sapiens), P16234 [V561D], sequence (P16234 whole entry V561D): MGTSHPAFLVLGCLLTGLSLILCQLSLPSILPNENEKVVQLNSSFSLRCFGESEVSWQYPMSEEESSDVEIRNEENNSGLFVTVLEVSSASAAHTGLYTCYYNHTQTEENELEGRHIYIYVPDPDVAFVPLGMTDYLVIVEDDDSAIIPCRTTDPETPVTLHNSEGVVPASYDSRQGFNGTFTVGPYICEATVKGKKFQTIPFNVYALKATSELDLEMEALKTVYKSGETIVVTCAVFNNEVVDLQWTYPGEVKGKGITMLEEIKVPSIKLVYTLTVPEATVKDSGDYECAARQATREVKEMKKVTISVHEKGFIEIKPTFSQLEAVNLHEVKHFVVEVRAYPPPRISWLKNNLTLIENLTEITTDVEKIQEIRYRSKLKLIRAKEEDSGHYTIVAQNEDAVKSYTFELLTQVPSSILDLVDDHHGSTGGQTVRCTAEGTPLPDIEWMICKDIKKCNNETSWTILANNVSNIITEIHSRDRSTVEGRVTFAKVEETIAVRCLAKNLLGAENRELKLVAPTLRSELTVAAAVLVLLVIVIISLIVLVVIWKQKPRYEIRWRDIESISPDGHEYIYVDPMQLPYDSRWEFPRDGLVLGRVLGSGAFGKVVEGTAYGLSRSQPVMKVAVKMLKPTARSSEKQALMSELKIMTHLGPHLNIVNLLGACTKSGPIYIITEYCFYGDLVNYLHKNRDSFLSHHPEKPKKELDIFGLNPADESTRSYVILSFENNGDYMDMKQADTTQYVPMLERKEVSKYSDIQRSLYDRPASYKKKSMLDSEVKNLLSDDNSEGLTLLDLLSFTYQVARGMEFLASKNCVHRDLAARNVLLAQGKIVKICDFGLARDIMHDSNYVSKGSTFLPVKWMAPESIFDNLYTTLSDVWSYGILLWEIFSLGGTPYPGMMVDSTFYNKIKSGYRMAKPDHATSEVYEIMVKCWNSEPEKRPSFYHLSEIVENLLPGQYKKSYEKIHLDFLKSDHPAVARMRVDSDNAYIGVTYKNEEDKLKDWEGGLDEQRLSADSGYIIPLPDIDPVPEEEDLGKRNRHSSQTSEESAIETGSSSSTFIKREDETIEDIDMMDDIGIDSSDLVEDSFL

SMILES: CCN1CCN(c2cc(Nc3ncc(-c4ccncc4)s3)nc(C)n2)CC1.Cl
- inhibition [1]: 88%
- inhibition [2]: 75%
- half-life [3]: 4.1 h
